Screens: PubChem BioAssay, Broad Institute
Sampled rows, rich in hits. Any-hit rate of the full collection: about 5.9%.
T cruzi growth-1 = T. cruzi proliferation inhibition. actives 5.9% (n = 77,000). inhibition, % at 8.34 µM. T. cruzi beta-gal in NIH3T3, GalScreen luminescence, 90 h;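 active = mean inhibition above about 93%, with at least 55% of replicates each passing it, limit read from the data, passing the limit was not always enough; inconclusive = only one of those two conditions holds; inactive = neither condition holds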
IDH1 R132H inh = IDH1 R132H (human) inhibition. O75874. IDH1 R132H reductase, diaphorase/resazurin fluorescence, 60 min. inhibition, % at 10 µM. actives 0.18% (n = 70,000). AID 624101; in the data active = inhibition above about 34%; inconclusive = no clear call, values can overlap the other calls; inactive = below about 11%;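 note: 0% = DMSO and 100% = no enzyme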
Target sequence (O75874 whole entry R132H): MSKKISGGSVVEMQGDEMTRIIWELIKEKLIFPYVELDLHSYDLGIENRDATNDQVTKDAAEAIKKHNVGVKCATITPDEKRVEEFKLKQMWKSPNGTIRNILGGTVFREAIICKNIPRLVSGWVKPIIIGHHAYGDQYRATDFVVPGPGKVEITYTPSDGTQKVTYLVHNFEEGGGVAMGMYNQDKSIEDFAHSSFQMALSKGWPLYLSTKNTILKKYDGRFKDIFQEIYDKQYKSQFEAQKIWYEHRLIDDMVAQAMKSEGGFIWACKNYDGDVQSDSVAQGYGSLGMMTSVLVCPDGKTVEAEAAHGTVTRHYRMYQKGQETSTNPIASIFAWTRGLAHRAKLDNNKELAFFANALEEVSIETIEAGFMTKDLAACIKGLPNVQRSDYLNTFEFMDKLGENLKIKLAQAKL
Pf Dd2 inh = inhibitors of Plasmodium falciparum Dd2 growth; P. falciparum Dd2 growth, SYBR Green, 72 h; stronger effect = lower value; activity change, % at 10 µM; actives 2.3% (n = 94,000); AID 1159554; in the data active = activity change below about -80%; inconclusive = no clear call, values can overlap the other calls
GASC1 inh = blocks human GASC-1 (KDM4C) demethylase activity; actives 0.15% (n = 96,000); GST-KDM4C 2-372, H3K9me3 peptide, LANCE TR-FRET; Q9H3R0; inhibition, % at 12.5 µM;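 active = mean replicate inhibition above about 25%, with at least 55% of replicates also reaching it, limit read from the data, passing the limit was not always enough; inconclusive = only one of those two conditions met; inactive = neither condition met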
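Test system: N-terminal GST-fused human GASC-1 (KDM4C) fragment, residues 2-372; quantity: GASC-1 enzyme at 10 nM final in reaction; dosing: single dose; schedule: 30 min demethylation and 1 h detection at room temperature; signal: LANCE TR-FRET, excitation 340 nm, emissions 618 and 671 nm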
T cruzi growth-2 = inhibitors of T. cruzi proliferation; shares compounds with T cruzi growth-1; T. cruzi beta-gal in NIH3T3, GalScreen luminescence, 90 h; inhibition, % at 8.35 µM; actives 72% (n = 5,600); AID 651739;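 active = mean replicate inhibition above about 95% and at least 55% of replicates individually reaching it, limit read from the data; inconclusive = only one of the two criteria is met; inactive = neither criterion is met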
T cruzi growth-3 = blocks T. cruzi growth in NIH3T3 host cells. shares compounds with T cruzi growth-1. T. cruzi beta-gal in NIH3T3, GalScreen luminescence, 90 h. inhibition, % at 2.09 µM. actives 21% (n = 5,600);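 active = mean inhibition above about 95%, with at least 55% of replicates also reaching it, limit read from the data; inconclusive = meets just one of the two conditions; inactive = meets neither condition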;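 note: plate controls were neutral control median for no effect and positive control median for full effect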
3T3 cytotox = kills mouse NIH/3T3 fibroblasts. shares compounds with T cruzi growth-1. NIH/3T3 viability, CellTiter-Glo ATP luminescence, 90 h. cytotoxicity (signal decrease), % at 8.35 µM. actives 14% (n = 5,600);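 active = mean signal decrease across replicates above about 35% based on untreated-well scatter, with enough replicates individually passing, limit read from the data; inconclusive = no rule stated though some were filed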;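 note: 0% = median of neutral control wells and 100% = median of positive control wells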
NIH3T3 tox 2 = NIH/3T3 (mouse) viability loss; NIH/3T3 viability, CellTiter-Glo ATP luminescence, 90 h; shares compounds with T cruzi growth-1; actives 56% (n = 5,600); AID 651744; inhibition, % at 24.9 µM;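 active = mean loss of cell viability signal at or above a set limit, and enough replicates individually reaching it; inconclusive = meets only the mean limit or only the replicate share; inactive = meets neither condition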;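 note: 0% = median of neutral control wells and 100% = median of positive control wells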
The depositor's hits bear a star; ! = not active in a repeat.

How did C[C@H](CO)N1C[C@H](C)[C@@H](CN(C)S(=O)(=O)c2ccc(Cl)cc2)Oc2c(NC(=O)Nc3ccc(C(F)(F)F)cc3)cccc2C1=O do in these assays?
T cruzi growth-1: inconclusive; IDH1 R132H inh: 0.9; Pf Dd2 inh: -69.7; T cruzi growth-2: 90.1; T cruzi growth-3: 111.3*; 3T3 cytotox: 46.1*; NIH3T3 tox 2: 104.9*

How did O=C(Nc1ccc(F)cc1)N1C[C@H]2[C@@H](c3ccccc31)[C@@H](CO)N2Cc1ccccc1Cl do in these assays?
T cruzi growth-1: inconclusive; Pf Dd2 inh: -9.1; GASC1 inh: -0.1; T cruzi growth-2: 100.7*; T cruzi growth-3: 7.6; 3T3 cytotox: -10.5; NIH3T3 tox 2: -5.3

What do the screens show for `COc1ccc(-c2ccc([C@H]3[C@@H](CO)N4CCCCN(CC5CCOCC5)C[C@H]34)cc2)cc1`?
T cruzi growth-1: 100.9*; Pf Dd2 inh: -31.8; GASC1 inh: -0.3; T cruzi growth-2: 93.5; T cruzi growth-3: 67.0; 3T3 cytotox: 18.7; NIH3T3 tox 2: 96.1*

Results for CCn1c(SCC(=O)Nc2cccc3ccccc23)nnc1-c1ccco1 ?
IDH1 R132H inh: 0.0

Results for COc1ccc(CN(C)C[C@@H]2Oc3ccc(NS(=O)(=O)c4ccc(C)cc4)cc3CC(=O)N([C@H](C)CO)C[C@H]2C)cc1 ?
T cruzi growth-1: 110.4*; IDH1 R132H inh: 0.1; Pf Dd2 inh: 12.1; GASC1 inh: -4.2; T cruzi growth-2: 113.7*; T cruzi growth-3: 105.9*; 3T3 cytotox: 5.5; NIH3T3 tox 2: 0.7

Results for C[C@@H]1CN([C@@H](C)CO)C(=O)c2cccc(NC(=O)Nc3ccc(C(F)(F)F)cc3)c2O[C@H]1CN(C)Cc1ccc2c(c1)OCO2 ?
T cruzi growth-1: inconclusive; Pf Dd2 inh: -47.7; T cruzi growth-2: 105.3*; T cruzi growth-3: 117.3*; 3T3 cytotox: 2.7; NIH3T3 tox 2: 54.9*

How did Cc1cccc(-c2ccc([C@H]3[C@@H](CO)N4CCCCN(C(=O)NC(C)C)C[C@H]34)cc2)c1 do in these assays?
T cruzi growth-1: 109.4*; Pf Dd2 inh: -7.3; GASC1 inh: -1.6; T cruzi growth-2: 107.9*; T cruzi growth-3: 83.6; 3T3 cytotox: -15.4; NIH3T3 tox 2: 105.1*

What do the screens show for `OC[C@@H]1Nc2ccc(C#Cc3ccccc3)cc2[C@H]2[C@@H]1CCN2Cc1nccs1`?
T cruzi growth-1: inconclusive; Pf Dd2 inh: -40.3; GASC1 inh: 3.1; T cruzi growth-2: 99.2*; T cruzi growth-3: 107.3*; 3T3 cytotox: 31.4; NIH3T3 tox 2: 99.0*

What do the screens show for `COC(=O)c1ccc(OCC(O)Cn2c(C)nc3ccccc32)cc1` (stereo not drawn)?
IDH1 R132H inh: -0.3

Results for CN1C[C@@H](O)COC[C@@H]2O[C@H](CC(=O)N3CCN(c4ccccc4)CC3)CC[C@H]21 ?
T cruzi growth-1: 109.1*; Pf Dd2 inh: -27.9; GASC1 inh: 1.1; T cruzi growth-2: 90.2; T cruzi growth-3: 71.2; 3T3 cytotox: -2.6; NIH3T3 tox 2: -4.4

What do the screens show for `COc1ccc(Cl)cc1NC(=O)CSc1nnc(N)s1`?
IDH1 R132H inh: -0.5

How did C[C@H](CO)N1C[C@H](C)[C@@H](CN(C)Cc2cccnc2)OCc2ccccc2-c2c(n(C)c3ccccc23)C1=O do in these assays?
T cruzi growth-1: inconclusive; Pf Dd2 inh: -10.3; GASC1 inh: 1.8; T cruzi growth-2: 75.3; T cruzi growth-3: 44.5; 3T3 cytotox: 16.1; NIH3T3 tox 2: 24.8

What do the screens show for `Cc1ccccc1-c1ccc2c(c1)O[C@H](CN(C)C(=O)Nc1ccccc1)[C@@H](C)CN([C@H](C)CO)S2(=O)=O`?
T cruzi growth-1: inconclusive; IDH1 R132H inh: -0.3; Pf Dd2 inh: -25.5; GASC1 inh: -1.0; T cruzi growth-2: 78.8; T cruzi growth-3: -9.4; 3T3 cytotox: 17.6; NIH3T3 tox 2: 28.0*

How did CCOc1cccc(/C=N/NC(=O)c2cccc(C(=O)NO)c2)c1OCC do in these assays?
IDH1 R132H inh: 0.0

What do the screens show for `O=C(NCCCN1CCCC1=O)c1cc2ccccc2oc1=O`?
IDH1 R132H inh: 0.1

What do the screens show for `O=C(Nc1ccccc1C(=O)NCCOc1ccccc1)c1ccc(Cl)cc1`?
IDH1 R132H inh: -0.1

What do the screens show for `COc1ccc(-n2nc3cc(C)c(NC(=S)NC(=O)COc4cccc(C)c4)cc3n2)cc1Cl`?
IDH1 R132H inh: -0.1

How did C[C@@H]1CN([C@@H](C)CO)C(=O)c2cc(N(C)C)ccc2O[C@@H](C)CCCCO[C@@H]1CN(C)C(=O)NC1CCCCC1 do in these assays?
T cruzi growth-1: 103.4*; IDH1 R132H inh: -2.7; Pf Dd2 inh: 5.7; GASC1 inh: 14.0; T cruzi growth-2: 11.4; T cruzi growth-3: -6.6; 3T3 cytotox: 5.1; NIH3T3 tox 2: -19.1

How did C[C@@H]1CCCCO[C@H](CN(C)Cc2ccc(C(F)(F)F)cc2)[C@@H](C)CN([C@H](C)CO)C(=O)c2cc(NC(=O)c3ccccc3)ccc2O1 do in these assays?
T cruzi growth-1: 92.9; Pf Dd2 inh: -36.8; GASC1 inh: 0.5

What do the screens show for `N[C@H]1CC[C@H](CCn2cc(C3CCCCC3)nn2)O[C@@H]1CO`?
T cruzi growth-1: -42.9; IDH1 R132H inh: 0.1; Pf Dd2 inh: -13.6; GASC1 inh: -0.5

Results for Cc1ccc(Cl)cc1NC(=O)CSc1cc(C)c2cccc(C)c2n1 ?
IDH1 R132H inh: -0.1

What do the screens show for `COCC(=O)N1CCCCN2[C@H](CO)[C@@H](c3ccc(-c4ccc(OC)cc4)cc3)[C@H]2C1`?
T cruzi growth-1: 97.0*; Pf Dd2 inh: 26.6; GASC1 inh: 0.4; T cruzi growth-2: 32.2; T cruzi growth-3: 17.5; 3T3 cytotox: 5.2; NIH3T3 tox 2: 10.2

What do the screens show for `N#Cc1ccc(/C=N/NC(=O)CCCCC(=O)NO)cc1`?
IDH1 R132H inh: -0.2
